Results published in ChEMBL document CHEMBL4689842, “EUbOPEN Chemogenomics Library wave 1” (2021).

Test system: Fibroblast
Assay: Multiplex assay against human fibroblast
Type: toxicity, cell-based
How it was run: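 Four dyes were applied at seeding to live cells: Hoechst33342, BioTracker Green Microtubule Cytoskeleton Dye, MitoTracker Red and Annexin V Alexa Fluor 680. Imaging after compound addition used a CQ1 microscope at 37°C and 5% CO2. CellPathfinder machine-learning gating then sorted cells into Hoechst high-intensity objects or normal cells, normal cells into healthy, pyknosed or fragmented nuclei, and pyknosed cells into mitotic or apoptotic, with tubulin, mitochondrial-mass and membrane-permeability phenotypes given as per cents of healthy-nucleus cells.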

[1] = 12 h, 1 µM, compound concentration 1 uM, replicate 1
[2] = 12 h, 1 µM, compound concentration 1 uM, replicate 2
[3] = 12 h, 10 µM, compound concentration 10 uM, replicate 1
[4] = 12 h, 10 µM, compound concentration 10 uM, replicate 2
[5] = 24 h, 1 µM, compound concentration 1 uM, replicate 1
[6] = 24 h, 1 µM, compound concentration 1 uM, replicate 2
[7] = 24 h, 10 µM, compound concentration 10 uM, replicate 1
[8] = 24 h, 10 µM, compound concentration 10 uM, replicate 2
[9] = 48 h, 1 µM, compound concentration 1 uM, replicate 1
[10] = 48 h, 1 µM, compound concentration 1 uM, replicate 2
[11] = 48 h, 10 µM, compound concentration 10 uM, replicate 1
[12] = 48 h, 10 µM, compound concentration 10 uM, replicate 2

Compound: CC[C@H](C)C(=O)O[C@H]1C[C@@H](C)C=C2C=C[C@H](C)[C@H](CC[C@@H]3C[C@@H](O)CC(=O)O3)[C@H]21 [LOVASTATIN]
- Population Apoptotic (%) [1]: 63%
- Population Fragmented Nuclei (%) [1]: 33%
- Population Healthy Nuclei (%) [1]: 35%
- Population Hoechst High Intensity Objects (%) [1]: 13%
- Population Membrane Permeable-Phenotype (%) [1]: 23%
- Population Mitochondria Different-Phenotype (%) [1]: 14%
- Population Mitotic Cells (%) [1]: 36%
- Population Normal (%) [1]: 86%
- Population Pyknosed Nuclei (%) [1]: 31%
- Population Tubulin-Different-Phenotype (%) [1]: 42%
- Total Cell Count [1]: 69
- Population Apoptotic (%) [2]: 25%
- Population Fragmented Nuclei (%) [2]: 22%
- Population Healthy Nuclei (%) [2]: 68%
- Population Hoechst High Intensity Objects (%) [2]: 11%
- Population Membrane Permeable-Phenotype (%) [2]: 3%
- Population Mitochondria Different-Phenotype (%) [2]: 6%
- Population Mitotic Cells (%) [2]: 75%
- Population Normal (%) [2]: 88%
- Population Pyknosed Nuclei (%) [2]: 8%
- Population Tubulin-Different-Phenotype (%) [2]: 3%
- Total Cell Count [2]: 87
- Population Apoptotic (%) [3]: 50%
- Population Fragmented Nuclei (%) [3]: 33%
- Population Healthy Nuclei (%) [3]: 45%
- Population Hoechst High Intensity Objects (%) [3]: 13%
- Population Membrane Permeable-Phenotype (%) [3]: 22%
- Population Mitochondria Different-Phenotype (%) [3]: 13%
- Population Mitotic Cells (%) [3]: 50%
- Population Normal (%) [3]: 86%
- Population Pyknosed Nuclei (%) [3]: 22%
- Population Tubulin-Different-Phenotype (%) [3]: 42%
- Total Cell Count [3]: 115
- Population Apoptotic (%) [4]: 100%
- Population Fragmented Nuclei (%) [4]: 4%
- Population Healthy Nuclei (%) [4]: 90%
- Population Hoechst High Intensity Objects (%) [4]: 8%
- Population Membrane Permeable-Phenotype (%) [4]: 10%
- Population Mitochondria Different-Phenotype (%) [4]: 12%
- Population Mitotic Cells (%) [4]: 0%
- Population Normal (%) [4]: 91%
- Population Pyknosed Nuclei (%) [4]: 4%
- Population Tubulin-Different-Phenotype (%) [4]: 20%
- Total Cell Count [4]: 54
- Population Apoptotic (%) [5]: 44%
- Population Fragmented Nuclei (%) [5]: 36%
- Population Healthy Nuclei (%) [5]: 47%
- Population Hoechst High Intensity Objects (%) [5]: 11%
- Population Membrane Permeable-Phenotype (%) [5]: 11%
- Population Mitochondria Different-Phenotype (%) [5]: 15%
- Population Mitotic Cells (%) [5]: 55%
- Population Normal (%) [5]: 88%
- Population Pyknosed Nuclei (%) [5]: 16%
- Population Tubulin-Different-Phenotype (%) [5]: 38%
- Total Cell Count [5]: 62
- Population Apoptotic (%) [6]: 40%
- Population Fragmented Nuclei (%) [6]: 22%
- Population Healthy Nuclei (%) [6]: 70%
- Population Hoechst High Intensity Objects (%) [6]: 9%
- Population Membrane Permeable-Phenotype (%) [6]: 0%
- Population Mitochondria Different-Phenotype (%) [6]: 4%
- Population Mitotic Cells (%) [6]: 60%
- Population Normal (%) [6]: 90%
- Population Pyknosed Nuclei (%) [6]: 7%
- Population Tubulin-Different-Phenotype (%) [6]: 4%
- Total Cell Count [6]: 93
- Population Apoptotic (%) [7]: 43%
- Population Fragmented Nuclei (%) [7]: 26%
- Population Healthy Nuclei (%) [7]: 48%
- Population Hoechst High Intensity Objects (%) [7]: 14%
- Population Membrane Permeable-Phenotype (%) [7]: 19%
- Population Mitochondria Different-Phenotype (%) [7]: 10%
- Population Mitotic Cells (%) [7]: 56%
- Population Normal (%) [7]: 85%
- Population Pyknosed Nuclei (%) [7]: 24%
- Population Tubulin-Different-Phenotype (%) [7]: 28%
- Total Cell Count [7]: 110
- Population Apoptotic (%) [8]: 28%
- Population Fragmented Nuclei (%) [8]: 8%
- Population Healthy Nuclei (%) [8]: 79%
- Population Hoechst High Intensity Objects (%) [8]: 7%
- Population Membrane Permeable-Phenotype (%) [8]: 8%
- Population Mitochondria Different-Phenotype (%) [8]: 4%
- Population Mitotic Cells (%) [8]: 71%
- Population Normal (%) [8]: 92%
- Population Pyknosed Nuclei (%) [8]: 11%
- Population Tubulin-Different-Phenotype (%) [8]: 23%
- Total Cell Count [8]: 74
- Population Apoptotic (%) [9]: 66%
- Population Fragmented Nuclei (%) [9]: 55%
- Population Healthy Nuclei (%) [9]: 39%
- Population Hoechst High Intensity Objects (%) [9]: 9%
- Population Membrane Permeable-Phenotype (%) [9]: 26%
- Population Mitochondria Different-Phenotype (%) [9]: 0%
- Population Mitotic Cells (%) [9]: 33%
- Population Normal (%) [9]: 90%
- Population Pyknosed Nuclei (%) [9]: 5%
- Population Tubulin-Different-Phenotype (%) [9]: 39%
- Total Cell Count [9]: 64
- Population Apoptotic (%) [10]: 33%
- Population Fragmented Nuclei (%) [10]: 17%
- Population Healthy Nuclei (%) [10]: 73%
- Population Hoechst High Intensity Objects (%) [10]: 7%
- Population Membrane Permeable-Phenotype (%) [10]: 23%
- Population Mitochondria Different-Phenotype (%) [10]: 6%
- Population Mitotic Cells (%) [10]: 66%
- Population Normal (%) [10]: 92%
- Population Pyknosed Nuclei (%) [10]: 9%
- Population Tubulin-Different-Phenotype (%) [10]: 23%
- Total Cell Count [10]: 69
- Population Apoptotic (%) [11]: 71%
- Population Fragmented Nuclei (%) [11]: 58%
- Population Healthy Nuclei (%) [11]: 33%
- Population Hoechst High Intensity Objects (%) [11]: 20%
- Population Membrane Permeable-Phenotype (%) [11]: 19%
- Population Mitochondria Different-Phenotype (%) [11]: 3%
- Population Mitotic Cells (%) [11]: 28%
- Population Normal (%) [11]: 80%
- Population Pyknosed Nuclei (%) [11]: 7%
- Population Tubulin-Different-Phenotype (%) [11]: 29%
- Total Cell Count [11]: 115
- Population Fragmented Nuclei (%) [12]: 37%
- Population Healthy Nuclei (%) [12]: 52%
- Population Hoechst High Intensity Objects (%) [12]: 15%
- Population Membrane Permeable-Phenotype (%) [12]: 14%
- Population Mitochondria Different-Phenotype (%) [12]: 2%
- Population Normal (%) [12]: 84%
- Population Pyknosed Nuclei (%) [12]: 10%
- Population Tubulin-Different-Phenotype (%) [12]: 34%
- Total Cell Count [12]: 79

Compound: Cc1nc(-c2cn3c(n2)-c2ccc(-c4cnn(C(C)(C)C(N)=O)c4)cc2OCC3)n(C(C)C)n1 [TASELISIB]
- Population Apoptotic (%) [1]: 85%
- Population Fragmented Nuclei (%) [1]: 29%
- Population Healthy Nuclei (%) [1]: 53%
- Population Hoechst High Intensity Objects (%) [1]: 12%
- Population Membrane Permeable-Phenotype (%) [1]: 7%
- Population Mitochondria Different-Phenotype (%) [1]: 6%
- Population Mitotic Cells (%) [1]: 14%
- Population Normal (%) [1]: 87%
- Population Pyknosed Nuclei (%) [1]: 17%
- Population Tubulin-Different-Phenotype (%) [1]: 16%
- Total Cell Count [1]: 221
- Population Apoptotic (%) [2]: 100%
- Population Fragmented Nuclei (%) [2]: 61%
- Population Healthy Nuclei (%) [2]: 33%
- Population Hoechst High Intensity Objects (%) [2]: 30%
- Population Membrane Permeable-Phenotype (%) [2]: 15%
- Population Mitochondria Different-Phenotype (%) [2]: 10%
- Population Mitotic Cells (%) [2]: 0%
- Population Normal (%) [2]: 69%
- Population Pyknosed Nuclei (%) [2]: 5%
- Population Tubulin-Different-Phenotype (%) [2]: 60%
- Total Cell Count [2]: 86
- Population Apoptotic (%) [3]: 71%
- Population Fragmented Nuclei (%) [3]: 25%
- Population Healthy Nuclei (%) [3]: 65%
- Population Hoechst High Intensity Objects (%) [3]: 11%
- Population Membrane Permeable-Phenotype (%) [3]: 7%
- Population Mitochondria Different-Phenotype (%) [3]: 2%
- Population Mitotic Cells (%) [3]: 28%
- Population Normal (%) [3]: 88%
- Total Cell Count [3]: 188
- Population Apoptotic (%) [4]: 33%
- Population Fragmented Nuclei (%) [4]: 47%
- Population Healthy Nuclei (%) [4]: 43%
- Population Hoechst High Intensity Objects (%) [4]: 30%
- Population Membrane Permeable-Phenotype (%) [4]: 13%
- Population Mitochondria Different-Phenotype (%) [4]: 13%
- Population Mitotic Cells (%) [4]: 66%
- Population Normal (%) [4]: 69%
- Population Pyknosed Nuclei (%) [4]: 8%
- Population Tubulin-Different-Phenotype (%) [4]: 0%
- Total Cell Count [4]: 99
- Population Apoptotic (%) [5]: 78%
- Population Fragmented Nuclei (%) [5]: 32%
- Population Healthy Nuclei (%) [5]: 51%
- Population Hoechst High Intensity Objects (%) [5]: 14%
- Population Membrane Permeable-Phenotype (%) [5]: 5%
- Population Mitochondria Different-Phenotype (%) [5]: 7%
- Population Mitotic Cells (%) [5]: 21%
- Population Normal (%) [5]: 85%
- Population Pyknosed Nuclei (%) [5]: 16%
- Population Tubulin-Different-Phenotype (%) [5]: 18%
- Total Cell Count [5]: 238
- Population Apoptotic (%) [6]: 60%
- Population Fragmented Nuclei (%) [6]: 62%
- Population Healthy Nuclei (%) [6]: 30%
- Population Hoechst High Intensity Objects (%) [6]: 27%
- Population Membrane Permeable-Phenotype (%) [6]: 14%
- Population Mitochondria Different-Phenotype (%) [6]: 0%
- Population Mitotic Cells (%) [6]: 40%
- Population Normal (%) [6]: 72%
- Population Pyknosed Nuclei (%) [6]: 7%
- Population Tubulin-Different-Phenotype (%) [6]: 47%
- Total Cell Count [6]: 97
- Population Apoptotic (%) [7]: 73%
- Population Fragmented Nuclei (%) [7]: 23%
- Population Healthy Nuclei (%) [7]: 67%
- Population Hoechst High Intensity Objects (%) [7]: 13%
- Population Membrane Permeable-Phenotype (%) [7]: 6%
- Population Mitochondria Different-Phenotype (%) [7]: 2%
- Population Mitotic Cells (%) [7]: 26%
- Population Normal (%) [7]: 86%
- Population Tubulin-Different-Phenotype (%) [7]: 1%
- Total Cell Count [7]: 188
- Population Apoptotic (%) [8]: 42%
- Population Fragmented Nuclei (%) [8]: 38%
- Population Healthy Nuclei (%) [8]: 51%
- Population Hoechst High Intensity Objects (%) [8]: 22%
- Population Membrane Permeable-Phenotype (%) [8]: 10%
- Population Mitochondria Different-Phenotype (%) [8]: 15%
- Population Mitotic Cells (%) [8]: 57%
- Population Normal (%) [8]: 77%
- Population Pyknosed Nuclei (%) [8]: 9%
- Population Tubulin-Different-Phenotype (%) [8]: 5%
- Total Cell Count [8]: 99
